Active and inactive are the calls of the source. The calls are words filed in the database; no cut-off is given here.
Experiments:
LNCaP [1] = test: Cytotoxicity against human LNCAP cells after 24 hrs by WST-1 assay; format: functional, cell-based
How it was run: (§1)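 Dark cytotoxicity (no light exposure) by WST-1 tetrazolium-to-formazan conversion reflecting metabolic activity; compounds tested at concentrations up to 50 μM for 24, 48 or 72 h; IC50 taken as concentration giving 50% inhibition of cell viability.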

LNCaP [2] = test: Cytotoxicity against human LNCAP cells after 48 hrs by WST-1 assay; format: functional, cell-based; how it was run: as §1
LNCaP [3] = test: Cytotoxicity against human LNCAP cells after 72 hrs by WST-1 assay; format: functional, cell-based; how it was run: as §1
[4] = Cytotoxicity against human PC3 cells after 24 hrs by WST-1 assay; format: functional, cell-based; details: PC-3, 24 h; how it was run: as §1
[5] = Cytotoxicity against human PC3 cells after 48 hrs by WST-1 assay; format: functional, cell-based; details: PC-3, 48 h; how it was run: as §1
[6] = Cytotoxicity against human PC3 cells after 72 hrs by WST-1 assay; format: functional, cell-based; details: PC-3, 72 h; how it was run: as §1
C2C12 [7] = test: Cytotoxicity against mouse C2C12 cells after 24 hrs by WST-1 assay; format: functional, cell-based; details: C2C12, 24 h; how it was run: as §1
C2C12 [8] = test: Cytotoxicity against mouse C2C12 cells after 48 hrs by WST-1 assay; format: functional, cell-based; details: C2C12, 48 h; how it was run: as §1
C2C12 [9] = test: Cytotoxicity against mouse C2C12 cells after 72 hrs by WST-1 assay; format: functional, cell-based; details: C2C12, 72 h; how it was run: as §1
U2OS [10] = test: Cytotoxicity against human U2OS cells after 24 hrs by WST-1 assay; format: functional, cell-based; how it was run: as §1
U2OS [11] = test: Cytotoxicity against human U2OS cells after 48 hrs by WST-1 assay; format: functional, cell-based; how it was run: as §1
U2OS [12] = test: Cytotoxicity against human U2OS cells after 72 hrs by WST-1 assay; format: functional, cell-based; how it was run: as §1
MCF7 [13] = test: Cytotoxicity against human MCF7 cells after 24 hrs by WST-1 assay; format: functional, cell-based; details: MCF7, 24 h; how it was run: as §1
MCF7 [14] = test: Cytotoxicity against human MCF7 cells after 48 hrs by WST-1 assay; format: functional, cell-based; details: MCF7, 48 h; how it was run: as §1
MCF7 [15] = test: Cytotoxicity against human MCF7 cells after 72 hrs by WST-1 assay; format: functional, cell-based; details: MCF7, 72 h; how it was run: as §1
[16] = Cytotoxicity against human MIAPaCa2 cells after 24 hrs by WST-1 assay; format: functional, cell-based; details: MIA PaCa-2, 24 h; how it was run: as §1
[17] = Cytotoxicity against human MIAPaCa2 cells after 48 hrs by WST-1 assay; format: functional, cell-based; details: MIA PaCa-2, 48 h; how it was run: as §1
[18] = Cytotoxicity against human MIAPaCa2 cells after 72 hrs by WST-1 assay; format: functional, cell-based; details: MIA PaCa-2, 72 h; how it was run: as §1
HT-29 [19] = test: Cytotoxicity against human HT-29 cells after 24 hrs by WST-1 assay; format: functional, cell-based; details: HT-29, 24 h; how it was run: as §1
HT-29 [20] = test: Cytotoxicity against human HT-29 cells after 48 hrs by WST-1 assay; format: functional, cell-based; details: HT-29, 48 h; how it was run: as §1
HT-29 [21] = test: Cytotoxicity against human HT-29 cells after 72 hrs by WST-1 assay; format: functional, cell-based; details: HT-29, 72 h; how it was run: as §1
[22] = Cytotoxicity against rat peritoneal cells assessed as reduction in cell viability at 40 uM after 24 hrs by WST-1 assay; format: cell-based
Rattus norvegicus [23] = organism: Rattus norvegicus; test: Induction of LPS-induced NO production in rat peritoneal cells after 24 hrs using DAR-2 probe by fluorescence assay; format: functional, cell-based
U2OS [24] = test: Cellular uptake in human U2OS cells at 5 uM after 24 hrs by fluorescence microscopy; format: ADME, cell-based
How it was run: (§2)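 Live-cell fluorescence microscopy of Bodipy-labelled conjugates (green emission), 5 μM, uptake followed at 10, 20, 40 min and 1, 3, 5, 24 h. Cells stained with Bodipy dye alone served as control for dye-driven localization.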

[25] = Cellular uptake in human PC3 cells at 5 uM after 24 hrs by fluorescence microscopy; format: ADME, cell-based; details: pc-3, 24 h; how it was run: as §2
LNCaP [26] = test: Cellular uptake in human LNCAP cells at 5 uM after 24 hrs by fluorescence microscopy; format: ADME, cell-based; how it was run: as §2
MCF7 [27] = test: Cellular uptake in human MCF7 cells at 5 uM after 24 hrs by fluorescence microscopy; format: ADME, cell-based; details: mcf7, 24 h
HeLa = test: Cellular uptake in human HeLa cells at 5 uM after 24 hrs by fluorescence microscopy; format: ADME, cell-based; how it was run: as §2
[28] = Cellular uptake in human MIAPaCa2 cells at 5 uM after 24 hrs by fluorescence microscopy; format: ADME, cell-based; details: mia paca-2, 24 h; how it was run: as §2
A549 = test: Cellular uptake in human A549 cells at 5 uM after 24 hrs by fluorescence microscopy; format: ADME, cell-based; details: a549, 24 h; how it was run: as §2
C2C12 [29] = test: Cellular uptake in mouse C2C12 cells at 5 uM after 24 hrs by fluorescence microscopy; format: ADME, cell-based; details: c2c12, 24 h; how it was run: as §2
[30] = Cellular uptake in HEK293T cells at 5 uM after 24 hrs by fluorescence microscopy; format: ADME, cell-based; details: human, hek-293t; how it was run: as §2
[31] = Cytotoxicity against rat peritoneal cells assessed as reduction in cell viability at 40 uM after 24 hrs by WST-1 assay
Rattus norvegicus [32] = organism: Rattus norvegicus; test: Induction of TNFalpha production in rat peritoneal cells at 0.01 to 40 uM after 24 hrs by ELISA; format: functional, cell-based

| SMILES | IC50 (LNCaP [1]) [µM] | IC50 (LNCaP [2]) [µM] | IC50 (LNCaP [3]) [µM] | IC50 [4] [µM] | IC50 [5] [µM] | IC50 [6] [µM] | IC50 (C2C12 [7]) [µM] | IC50 (C2C12 [8]) [µM] | IC50 (C2C12 [9]) [µM] | IC50 (U2OS [10]) [µM] | IC50 (U2OS [11]) [µM] | IC50 (U2OS [12]) [µM] | IC50 (MCF7 [13]) [µM] | IC50 (MCF7 [14]) [µM] | IC50 (MCF7 [15]) [µM] | IC50 [16] [µM] | IC50 [17] [µM] | IC50 [18] [µM] | IC50 (HT-29 [19]) [µM] | IC50 (HT-29 [20]) [µM] | other results |
| --- | --- | --- | --- | --- | --- | --- | --- | --- | --- | --- | --- | --- | --- | --- | --- | --- | --- | --- | --- | --- | --- |
| C/C=C(/C)C(=O)O[C@@H]1C[C@H]2C(=C1C)[C@@H]1OC(=O)[C@@](C)(O)[C@@]1(O)[C@@H](OC(=O)CCOCCOCCOCCOCCn1cc(COCCOCCOCCOCCNC(=O)CCOCCOCCOCCOCCn3cc(COc4ccc(C5=C6C=CC=[N+]6[B-](F)(F)n6cccc65)cc4)nn3)nn1)C[C@]2(C)OC(C)=O | > 50 | > 50 | > 50 | > 50 | > 50 | > 50 | > 50 | > 50 | > 50 | > 50 | > 50 | > 50 | > 50 | > 50 | > 50 | > 50 | > 50 | > 50 | > 50 | > 50 | IC50 (HT-29 [21]): > 50 µM; Activity [22]: Non-toxic; Activity (Rattus norvegicus [23]): Dose-dependent effect; Drug uptake (U2OS [24]): Not Active; Drug uptake [25]: Not Active; Drug uptake (LNCaP [26]): Not Active; Drug uptake (MCF7 [27]): Not Active; Drug uptake (HeLa): Not Active; Drug uptake [28]: Not Active; Drug uptake (A549): Not Active; Drug uptake (C2C12 [29]): Not Active; Drug uptake [30]: Not Active; Activity [31]: Non-toxic |
| F[B-]1(F)n2cccc2C=C2C=CC=[N+]21 | > 50 | > 50 | > 50 | 1.5 | 3.1 | 5.6 | > 50 | > 50 | > 50 | > 50 | > 50 | > 50 | > 50 | > 50 | > 50 | > 50 | > 50 | > 50 | > 50 | > 50 | IC50 (HT-29 [21]): > 50 µM; Activity (Rattus norvegicus [23]): inactive; Activity (Rattus norvegicus [32]): inactive |
| C/C=C(/C)C(=O)O[C@@H]1C[C@H]2C(=C1C)[C@@H]1OC(=O)[C@@](C)(O)[C@@]1(O)[C@@H](OC(=O)Cn1cc(COc3ccc(C4=C5C=CC=[N+]5[B-](F)(F)n5cccc54)cc3)nn1)C[C@]2(C)OC(C)=O | > 50 | 3.5 | > 50 | 2.2 | 2.9 | 3.2 | > 50 | > 50 | > 50 | > 50 | > 50 | > 50 | > 50 | > 50 | > 50 | > 50 | > 50 | > 50 | > 50 | > 50 | IC50 (HT-29 [21]): > 50 µM; Activity [22]: Non-toxic; Activity (Rattus norvegicus [23]): Dose-dependent effect; Drug uptake (U2OS [24]): Not Active; Drug uptake [25]: Not Active; Drug uptake (LNCaP [26]): Not Active; Drug uptake (MCF7 [27]): Not Active; Drug uptake (HeLa): Not Active; Drug uptake [28]: Not Active; Drug uptake (A549): Not Active; Drug uptake (C2C12 [29]): Not Active; Drug uptake [30]: Not Active; Activity [31]: Non-toxic |
